# An excerpt weighted towards active compounds, which were near 9.6% of everything screened.
# bCat KO growth: beta-catenin-lacking colon tumor cell growth suppression | HCT116 beta-catenin knockout viability, CellTiter-Glo, 60 h; active compounds read low | viability, % at 10 µM | 140,000 tested, 1.5% active;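 active = viability at or under a set limit, the compound median less 4 SD, cut at about 6% in these data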;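 also: 0% = Hyamine 1622 control at 20 µM and 100% = untreated cell control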
# PTEN del growth: growth suppressors of cells with PTEN tumor suppressor deletion | viability, % at 10 µM | HCT116 PTEN-null viability, CellTiter-Glo, 60 h; active compounds read low | 140,000 tested, 1.2% active;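 active = viability at or below a set limit, 4 SD under the median of all tested compounds, cut at about 3.7% in these data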;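 also: PTEN knockout HCT116 line with beta catenin targeted HCT116 as companion control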
# TNAP inh hi DEA: TNAP (human) inhibition, high acceptor; P05186; purified TNAP, CDP-star luminescence, 1 M DEA; inhibition, % at 20 µM; 200,000 tested, 0.03% active;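 active = over 50% inhibition of tissue-nonspecific alkaline phosphatase at 20 µM in the single-dose screen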;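 also: plate controls were DMSO wells for no effect and EDTA-quenched wells as full inhibition for full effect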
# Target sequence (P05186 whole entry, looked up): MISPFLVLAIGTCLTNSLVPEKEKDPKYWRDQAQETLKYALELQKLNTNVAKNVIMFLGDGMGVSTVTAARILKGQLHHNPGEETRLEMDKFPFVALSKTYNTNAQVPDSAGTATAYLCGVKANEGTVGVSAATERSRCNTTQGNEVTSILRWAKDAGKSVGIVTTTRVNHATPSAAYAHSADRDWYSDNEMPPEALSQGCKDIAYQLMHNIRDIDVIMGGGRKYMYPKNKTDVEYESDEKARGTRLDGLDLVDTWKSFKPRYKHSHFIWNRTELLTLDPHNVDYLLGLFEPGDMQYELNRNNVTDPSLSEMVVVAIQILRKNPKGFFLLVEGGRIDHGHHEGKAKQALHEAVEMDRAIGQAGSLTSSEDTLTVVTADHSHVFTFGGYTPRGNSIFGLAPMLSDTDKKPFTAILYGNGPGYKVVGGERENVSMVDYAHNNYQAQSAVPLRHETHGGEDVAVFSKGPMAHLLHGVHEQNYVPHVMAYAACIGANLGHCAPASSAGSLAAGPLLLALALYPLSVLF
# TNAP act hiacc: TNAP (human) activation, high acceptor; purified TNAP, CDP-star luminescence, 1 M DEA, 30 min; active compounds read high; 0 = EDTA background, 1 = DMSO-only activity; P05186; 200,000 tested, under 10 active; activation factor at 20 µM;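 active = activation factor at least 2 at 20 µM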
#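 system = human TNAP | amount = enzyme diluted 1/800 final | reagent = 100 µM CDP-star substrate | signal = luminescent substrate turnover signal | dosing = one dose, 20 µM | benchmarks = EDTA negative control, DMSO positive control | measure = activation factor | timing = 30 min reaction, room temperature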
# TNAP inh noacc: TNAP (human) inhibition, acceptor-free conditions | 200,000 tested, 0.26% active | P05186 | inhibition, % at 20 µM | purified TNAP, CDP-star luminescence, 30 min;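 active = tissue-nonspecific alkaline phosphatase inhibition above about 50% at 20 µM in the single-dose screen, limit read from the data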;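 also: 0% = DMSO negative control and 100% = EDTA positive control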
# L major viab: Leishmania major promastigote growth inhibition; inhibition, % at 10 µM; Leishmania major promastigotes, resazurin fluorescence viability; 200,000 tested, 9% active; AID 1063; in the data active = inhibition above about 50%;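 also: promastigotes grown with compound for 44 hours at 28 °C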
# Numbers without * were called inactive; x = no result shown.
SMILES,bCat KO growth,PTEN del growth,TNAP inh hi DEA,TNAP act hiacc,TNAP inh noacc,L major viab
COc1ccc(-n2cc(-c3ccccc3)nc2SC)cc1,91,85,-2,1,-12,-2
COc1ccc(/C=N/NC(=O)c2nn(-c3ccc(C)c(C)c3)c(=O)c3ccccc23)cc1,87,91,-5,1.1,2,28
CN1[C@@H](CC(=O)c2ccccc2)CCC[C@H]1C[C@H](O)c1ccccc1,91,94,-3,1,-11,88*
CC(/C=N/N1CCN(Cc2ccccc2)CC1)=C\c1ccccc1,x,x,-2,1,-4,9
c1cc(Nc2ncnc3sc4c(c23)CCC4)ccn1,x,x,-2,1,-8,-5
O=C(OCc1cc(=O)n2cc(Br)ccc2n1)c1ccc(Cl)c(S(=O)(=O)NCc2ccccc2)c1,88,85,-6,1.1,-7,-5
O=[N+]([O-])c1cccc(/C=N\N=C2c3ccccc3-c3ccccc32)c1O,87,102,36,0.6,19,74*
CCNCCNc1ccc(Cl)cc1[N+](=O)[O-],x,x,x,x,x,60*
COC(=O)CN(c1ccc(OCc2ccccc2)cc1)S(C)(=O)=O,x,x,1,1,-11,-6
O=C(/C=C/c1cccc([N+](=O)[O-])c1)OCC(=O)c1ccccc1,x,x,-9,1.1,-12,-3
CCCN1CCC(=NNc2ccc(C(=O)O)cc2)CC1,x,x,-6,1.1,-12,90*
CCCOc1ccc(/C=C2\SC(=S)N(CC3CCCO3)C2=O)cc1 (stereo not given),78,81,3,1,10,66*
CC1=C(C#N)C(NC(=O)c2ccc(Cl)cc2)(C(F)(F)F)C(=O)N1 (stereo not given),91,83,2,1,-18,-5
O=C(Nc1ccccc1C(=O)NCc1cccnc1)c1cccc([N+](=O)[O-])c1,x,x,2,1,-1,4
O=C(Nc1ccc(CN2CCOCC2)cc1)c1ccc(-c2ccc(Cl)cc2Cl)o1,x,x,0,1,-10,74*
Cc1c(Cl)cccc1NC(=S)N(CCCN1CCOCC1)Cc1cccs1,91,93,-8,1.1,-8,14
CCS(=O)(=O)c1ccc2c(c1)N(S(C)(=O)=O)CC(C(=O)NN)O2 (stereo not given),x,x,0,1,8,1
COC(=O)/C(=C/c1ccco1)NC(=O)c1ccccc1,87,97,-3,1,-10,2
O=C(COC(=O)c1ccc(N2CCOCC2)c([N+](=O)[O-])c1)Nc1ccc2c(c1)OCO2,95,97,-1,1,-5,18
CCCn1c(SCC(=O)N2c3ccccc3Sc3ccccc32)nc2c1c(=O)n(C)c(=O)n2C,81,76,-4,1,-11,62*
CCCC(CCC)c1nc2ccncc2[nH]1,x,x,-6,1.1,-11,6
CNc1ccc(S(=O)(=O)NCC(=O)OCC(=O)Nc2cccc(Cl)c2Cl)cc1[N+](=O)[O-],97,97,2,1,3,42
O=C(Cn1ncc(Cl)c(Cl)c1=O)c1ccc(Cl)cc1,1.7*,2.0*,-1,1,-9,76*
Cn1c(=O)c(=O)n(C)c2cc(S(=O)(=O)Nc3ccc4c(c3)OCCO4)ccc21,98,93,-2,1,-3,64*
Cc1nc([N+](=O)[O-])c(Br)n1CC(=O)c1ccccc1,47,33,-1,1,-8,96*
CCn1c(SCC(=O)Nc2ccc3c(c2)OCCO3)nnc1-c1c[nH]c2ccccc12,x,x,-6,1.1,-7,60*
CC(C)(C)c1nnc(N/N=C/c2cc(Br)ccc2O)n(N)c1=O,13,14,0,1,-129,98*
COc1ccc(-c2cc(-c3ccccc3)c(C#N)c(S(C)(=O)=O)n2)cc1,1.1*,0.9*,-12,1.1,7,98*
CC(CNCc1ccc2c(c1)OCO2)NCc1ccc2c(c1)OCO2 (stereo not given),69,73,-8,1.1,-12,93*

# Source: PubChem (several laboratories)
